Results from ChEMBL document CHEMBL3085741, “Structure-activity relationships and molecular modeling of sphingosine kinase inhibitors” (J Med Chem, 2013).
Calls of active or inactive are those of the source. No cut-off for these calls is given here.

How the values were obtained:
Sphingosine kinase 1 [1] = molecular target: T1, Sphingosine kinase 1 (Homo sapiens, UniProt Q9NYA1); experiment: Inhibition of recombinant sphingosine kinase 1 (unknown origin) expressed in HEK293 cells using sphingosine as substrate at 50 uM after 30 mins relative to control in presence of [gamma32P]-ATP
T1 sequence (Q9NYA1 whole entry): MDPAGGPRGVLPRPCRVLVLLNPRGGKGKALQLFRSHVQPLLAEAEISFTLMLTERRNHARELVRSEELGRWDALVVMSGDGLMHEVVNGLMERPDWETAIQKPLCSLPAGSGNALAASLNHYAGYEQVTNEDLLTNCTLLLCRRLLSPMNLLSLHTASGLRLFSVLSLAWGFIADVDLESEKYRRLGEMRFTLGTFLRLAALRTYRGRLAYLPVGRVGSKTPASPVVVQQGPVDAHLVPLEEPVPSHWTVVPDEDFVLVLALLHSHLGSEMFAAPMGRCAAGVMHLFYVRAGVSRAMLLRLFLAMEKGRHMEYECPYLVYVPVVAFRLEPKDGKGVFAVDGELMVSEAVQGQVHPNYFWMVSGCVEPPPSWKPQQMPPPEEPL
How it was run: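 Single-point inhibitor test at 50 μM with 250 μM ATP. […] Activity is reported as % of control, where control (100%) is activity with sphingosine alone. n = 3, mean ± SD.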

Sphingosine kinase 1 [2] = molecular target: T1, Sphingosine kinase 1; experiment: Inhibition of recombinant sphingosine kinase 1 (unknown origin) expressed in HEK293 cells using sphingosine as substrate at 100 uM after 30 mins relative to control in presence of [gamma32P]-ATP
[3] = molecular target: T2, Sphingosine kinase 2 (Homo sapiens) (UniProt Q9NRA0); experiment: Inhibition of sphingosine kinase 2 (unknown origin) using sphingosine as substrate at 50 uM after 30 mins relative to control in presence of [gamma32P]-ATP
T2 sequence (whole entry): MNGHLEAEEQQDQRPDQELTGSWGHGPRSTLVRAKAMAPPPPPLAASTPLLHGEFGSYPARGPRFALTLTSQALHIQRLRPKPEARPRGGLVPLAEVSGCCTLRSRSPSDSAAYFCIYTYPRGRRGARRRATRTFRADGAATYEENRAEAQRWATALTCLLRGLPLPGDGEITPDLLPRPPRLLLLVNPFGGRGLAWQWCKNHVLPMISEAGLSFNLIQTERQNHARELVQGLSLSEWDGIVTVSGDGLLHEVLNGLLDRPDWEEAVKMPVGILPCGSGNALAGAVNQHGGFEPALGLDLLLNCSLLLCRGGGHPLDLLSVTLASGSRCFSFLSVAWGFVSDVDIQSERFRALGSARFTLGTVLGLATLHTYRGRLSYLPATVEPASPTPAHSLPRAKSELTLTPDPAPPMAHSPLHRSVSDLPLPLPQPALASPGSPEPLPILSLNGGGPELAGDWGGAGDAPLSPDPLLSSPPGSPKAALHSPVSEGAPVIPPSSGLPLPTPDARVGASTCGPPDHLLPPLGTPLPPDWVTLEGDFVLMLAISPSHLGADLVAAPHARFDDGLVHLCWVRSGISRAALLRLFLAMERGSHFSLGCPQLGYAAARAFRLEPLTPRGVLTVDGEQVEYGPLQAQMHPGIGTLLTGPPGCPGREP

[4] = molecular target: T2, Sphingosine kinase 2 (Homo sapiens); experiment: Activity at sphingosine kinase 2 (unknown origin) at 50 uM after 30 mins in presence of [gamma32P]-ATP
Sphingosine kinase 1 [5] = molecular target: T1, Sphingosine kinase 1; experiment: Inhibition of recombinant sphingosine kinase 1 (unknown origin) expressed in HEK293 cells using sphingosine as substrate after 30 mins in presence of [gamma32P]-ATP
Sphingosine kinase 2 = molecular target: T3, Sphingosine kinase 2 (Homo sapiens, UniProt Q9NRA0); experiment: (§1) Inhibition of sphingosine kinase 2 (unknown origin) using sphingosine as substrate after 30 mins in presence of [gamma32P]-ATP
T3 sequence (Q9NRA0 whole entry): T2 sequence (whole entry)
How it was run: (§2)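 Results are given as % of the sphingosine-only control, and IC50 was derived from the curve. n = 3, ± SD.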

[6] = molecular target: T2, Sphingosine kinase 2 (Homo sapiens); experiment: as §1; how it was run: as §2
[7] = 100 uM, in the assay text read “at 100 uM” for “at 50 uM”

| inhibition (Sphingosine kinase 1 [1]) | SMILES | further results |
| --- | --- | --- |
| inactive | CCCCCCCCc1ccc(CCc2cccnc2)cc1 | – |
| – | CCCCCCCCc1ccc(CCN2CCC[C@H]2CO)cc1 | inhibition (Sphingosine kinase 1 [2]): 72.2%; inhibition [3, 7]: 45.7%; Activity [4]: Active |
| inactive | CCCCCCCCc1ccc(-n2cc(-c3cccnc3)nn2)cc1 | – |
| inactive | CCCCc1cn(-c2ccc(CCN3CCCCC3)cc2)nn1 | – |
| inactive | CCCCCc1cn(-c2ccc(CCN3CCCCC3)cc2)nn1 | – |
| Active | CCCCCCCCc1cn(-c2ccc(CCN3CCC(O)CC3)cc2)nn1 | – |
| inactive | Cc1ccc(CCN2CCC[C@@H]2CO)cc1 | – |
| inactive | CCCCCCCCCCCCc1ccc(CCN2CCC(N)CC2)cc1 | – |
| inactive | CCCCCc1cn(-c2ccc(CCN3CCC(O)CC3)cc2)nn1 | – |
| inactive | CCCCCCCCc1ccc(CCc2ccc[n+](C)c2)cc1 | inhibition ([3]; 50 uM): inactive |
| – | CCCCCCCCc1ccc(CCN2CCC(N)CC2)cc1 | IC50 (Sphingosine kinase 1 [5]): 16.9 µM; inhibition (Sphingosine kinase 1 [5]): Dose-dependent effect |
| inactive | CCCCCCCCCCCCc1ccc(C(=O)N2CCC[C@@H]2CO)cc1 | – |
| – | CCCCCCCCCCCCc1ccc(CCN2CCC[C@H]2CO)cc1 | inhibition (Sphingosine kinase 1 [2]): 49.9%; inhibition [3, 7]: 49.7%; Activity [4]: Active |
| inactive | CCCCc1cn(-c2ccc(CCN3CCC(O)CC3)cc2)nn1 | – |
| inactive | CCCCCc1cn(-c2ccc(CC[N+]3(C)CCCCC3)cc2)nn1 | inhibition ([3]; 50 uM): inactive |
| inactive | CCCCCCCCc1ccc(C(=O)N2CCC(O)CC2)cc1 | – |
| inactive | CCCCCCCCc1cn(-c2ccc(CCO)cc2)nn1 | – |
| inactive | CCCCCCCCc1ccc(C(=O)Nc2ccc(O)cc2)cc1 | – |

| inhibition (Sphingosine kinase 1 [1]) | SMILES | further results |
| --- | --- | --- |
| – | CCCCCCCCCCCCc1ccc(CCN2CCC[C@@H]2CO)cc1 | IC50 (Sphingosine kinase 2): 5 µM; inhibition [6]: Dose-dependent effect; IC50 (Sphingosine kinase 1 [5]): 5.3 µM; inhibition (Sphingosine kinase 1 [5]): Dose-dependent effect |
| Active | CCCCCCCCc1ccc(CCCCN2CCC(O)CC2)cc1 | – |
| inactive | CCCCCCCCCCCCc1ccc(C(=O)N2CCC(O)CC2)cc1 | – |
| – | CCCCCCCCc1ccc(CCN2CCC[C@@H]2CO)cc1 | IC50 (Sphingosine kinase 2): 5.2 µM; inhibition [6]: Dose-dependent effect; IC50 (Sphingosine kinase 1 [5]): 2.2 µM; inhibition (Sphingosine kinase 1 [5]): Dose-dependent effect |
| inactive | CCCCCCCCc1ccc(C(=O)Nc2ccc(CCO)cc2)cc1 | – |
| inactive | CCCCc1cn(-c2ccc(CC[N+]3(C)CCCCC3)cc2)nn1 | inhibition ([3]; 50 uM): inactive |
| inactive | Cc1ccc(CCN2CCC(N)CC2)cc1 | – |
| inactive | CCCCCCCCCCCCc1ccc(C(=O)N2CCC[C@H]2CO)cc1 | – |
| inactive | CCCCCCCCc1ccc(CCN2CCC(N=[N+]=[N-])CC2)cc1 | – |
| inactive | CCCCCCCCc1cn(-c2ccc(CCN3CCCCC3)cc2)nn1 | – |
| Active | CCCCCCCCc1ccc(CCCN2CCC(O)CC2)cc1 | – |
| inactive | CCCCCCCCc1cn(-c2ccc(CC[N+]3(C)CCCCC3)cc2)nn1 | inhibition ([3]; 50 uM): inactive |
| inactive | CCCCCCCCc1ccc(C[n+]2ccc(N3CCC(C)CC3)cc2)cc1 | inhibition ([3]; 50 uM): Active |
| inactive | CCCCCCCCc1cn(-c2ccc(O)cc2)nn1 | – |
| – | CCCCCCCCc1ccc(CCN2CCC(=O)CC2)cc1 | inhibition ([3]; 50 uM): Active |
| inactive | CCCCCCCCc1ccc(C(=O)NCc2ccncc2)cc1 | – |
| Active | CCCCCCCCc1ccc(CN2CCC(O)CC2)cc1 | – |
| inactive | Cc1ccc(CCN2CCC(N=[N+]=[N-])CC2)cc1 | – |

| SMILES | inhibition (Sphingosine kinase 1 [1]) | further results |
| --- | --- | --- |
| CCCCCCCCc1ccc(CCN2CCC(F)CC2)cc1 | inactive | – |
| CCCCCCCCc1ccc(CCN2CC[C@@H](O)C2)cc1 | Active | – |
| CCCCCCCCc1ccc(CCN2CC[C@H](O)C2)cc1 | Active | – |
| Cc1ccc(CCN2CCC(O)CC2)cc1 | inactive | – |
| CCCCCCCCc1ccc(CCN2CCC(OC)CC2)cc1 | inactive | – |
